Test results reported in paper PMC4024982 (International Journal of Nanomedicine, 2014).

Key:
Type in all cases: in vivo, Sprague Dawley rats
[1] = test system: rat knee osteoarthritis model; experiment: Micro-CT analysis of OA knee joints; conditions: 6 weeks after injection
In short: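 Hind limbs from OA rats (female, 12-week-old SD; ACL/MCL transection with medial meniscectomy) given 0.2 mL intra-articular injection 3 weeks post-surgery, or left uninjected. Harvested 6 weeks post-injection and formalin-fixed. Micro-CT: 80 kVp, 500 μA, 0.21 s scan, 30 calibrations, 30.74 mm fields of view. BMD measured at the lateral femoral condyle. OA graded semiquantitatively by osteophytes and joint destruction.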

[2] = test system: rat knee osteoarthritis model; experiment: Histological analysis, modified Mankin scoring; conditions: 6 weeks after injection; scale 0–4; negative control 2.5±0.3
caspase-8 = experiment: Immunofluorescence staining of knee joint sections; conditions: 6 weeks after injection; diffuse positive staining in control
In short: (§1)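 OA knees in female 12-week-old SD rats (ACL/MCL transection plus medial meniscectomy), injected intra-articularly with 0.2 mL at 3 weeks post-surgery, uninjected controls. Joints harvested 6 weeks post-injection and formalin-fixed. Sections immunostained for MMP-9, caspase-8, TIMP-1 and collagen II using Alexa Fluor 488/594 secondary antibodies, DAPI counterstain, then examined by fluorescence microscopy.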

TIMP-1 = experiment: Immunofluorescence staining of knee joint sections; conditions: 6 weeks after injection; diffuse positive staining in control
In short: as §1

“Ac-KLDLKLDLKLDL-NH2 [SAP, Ac-KLDLKLDLKLDL-NH2]” was tested, and the “bone mineral density (lateral femoral condyle, micro-CT)” value ([1]; control 1,067.0±12.2) was 1,033.3±17.4, the “Number of animals in each osteoarthritis grade: Grade 1” value ([1]; micro-CT) was 1 and the “Number of animals in each osteoarthritis grade: Grade 2” value ([1]; micro-CT) was 0. The “Number of animals in each osteoarthritis grade: Grade 3” value ([1]; micro-CT) was 2, the “Number of animals in each osteoarthritis grade: Grade 4” value ([1]; micro-CT) was 1 and the “Alcian blue staining component of modified Mankin score (proteoglycan content)” value [2] was 0.5±0.3. For the same substance, the caspase-8 immunofluorescence staining (caspase-8) was “decreased expression” and the TIMP-1 immunofluorescence staining (TIMP-1) was “decreased expression”.
